Assay results from ChEMBL document CHEMBL1799981, “Synthesis and evaluation of nitric oxide-releasing derivatives of 3-n-butylphthalide as anti-platelet agents” (Bioorg Med Chem Lett, 2011).

Legend:
[1] = Induction of NO release from the compound in phosphate buffer at pH 7.4 at 0.1 mM incubated for 15 to 300 mins measured every 15 mins for 120 mins and every 30 mins for remaining time by Griess assay; type: physicochemical; settings: pH 7.4, 100 µM
Procedure, shortened: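 Compound at 0.1 mM in PBS pH 7.4 containing 2% DMSO and 5.0 mM L-cysteine, incubated at 37 °C for 15–300 min. Sampled every 15 min up to 120 min, then every 30 min. Samples (2 mL) mixed with Griess reagent, 37 °C 10 min, absorbance at 540 nm. NO quantified against nitrite standards; means per time point.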

[2] = Antiplatelet activity in rabbit platelet rich plasma assessed as inhibition of ADP-induced aggregation treated for 5 mins before ADP challenge by turbidimetry; type: functional; settings: Oryctolagus cuniculus
Procedure, shortened: (§1)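 Rabbit PRP (low-speed spin 500 rpm 10 min; PPP from 3000 rpm 10 min as reference) pre-treated in duplicate with vehicle, reference drug or compound for 5 min, then ADP 10 µM final at 37 °C for 5 min. Aggregation followed by optical density (Born turbidimetry). % inhibition versus vehicle-treated ADP-exposed controls; IC50 by nonlinear regression, top concentration 1.0 mM. Mean ± S.D., n = 4.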

[3] = Antiplatelet activity in rabbit platelet rich plasma assessed as inhibition of ADP-induced aggregation at 1 mM treated for 5 mins before ADP challenge by turbidimetry; type: functional; settings: Oryctolagus cuniculus; procedure, shortened: as §1
[4] = Aqueous solubility of the compound; type: physicochemical; settings: buffer
[5] = Antiplatelet activity in rabbit platelet rich plasma assessed as inhibition of ADP-induced aggregation at 1 mM treated for 5 mins before ADP challenge by turbidimetry in presence of endogenous NO scavenger hemoglobin; type: functional; settings: Oryctolagus cuniculus
Procedure, shortened: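 Rabbit PRP exposed to compound at 1.0 mM for 5 min at 37 °C together with hemoglobin 20 µM (NO scavenger), then challenged with ADP 10 µM. Aggregation monitored turbidimetrically. Inhibition relative to vehicle-treated ADP-exposed controls. Mean ± SD from several independent experiments; Student's t test.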

| Structure (SMILES) | Activity [1] | inhibition at 1000 µM [3] | further results |
| --- | --- | --- | --- |
| CCCCC(OC(=O)CN1CCOCC1)c1ccccc1C(=O)Oc1ccc(/C=C/C(=O)NCCO[N+](=O)[O-])cc1.Cl (centres undefined) | 0.043 µg/mL | – | – |
| CCCCC(OC(=O)CN(CC)CC)c1ccccc1C(=O)Oc1ccc(/C=C/C(=O)NCCO[N+](=O)[O-])cc1OC.Cl (centres undefined) | 0.057 µg/mL | 83% | IC50 [2]: 54.4 µM; solubility [4]: soluble; inhibition at 1000 µM [5]: 54.4% |
| CCCCC(OC(=O)CN1CCCCC1)c1ccccc1C(=O)Oc1ccc(/C=C/C(=O)NCCO[N+](=O)[O-])cc1OC.Cl (centres undefined) | 0.06 µg/mL | 83% | IC50 [2]: 39.4 µM |
| CCCCC(OC(=O)CN1CCCCC1)c1ccccc1C(=O)Oc1ccc(/C=C/C(=O)NCCO[N+](=O)[O-])cc1.Cl (centres undefined) | – | 82.4% | solubility [4]: soluble |
| CCCCC(OC(=O)CN(CC)CC)c1ccccc1C(=O)Oc1ccc(/C=C/C(=O)NCCCO[N+](=O)[O-])cc1.Cl (centres undefined) | – | 82.1% | solubility [4]: soluble |
| CCCCC(OC(=O)CN(CC)CC)c1ccccc1C(=O)O (centres undefined) | – | 67.2% | – |
| COc1cc(/C=C/C(=O)NCCO[N+](=O)[O-])ccc1O | – | 51.3% | – |
| CCCCC(OC(C)=O)c1ccccc1C(=O)Oc1ccc(/C=C/C(=O)NCC(C)O[N+](=O)[O-])cc1OC (centres undefined) | 0.027 µg/mL | – | – |
| CCCCC(OC(C)=O)c1ccccc1C(=O)Oc1ccc(/C=C/C(=O)NCCO[N+](=O)[O-])cc1 (centres undefined) | 0.022 µg/mL | – | – |
| CCCCC1OC(=O)c2ccccc21 (racemic) [RAC-3-N-BUTYLPHTHALIDE] | – | 67.8% | – |
| CC(=O)Oc1ccccc1C(=O)O [ASPIRIN] | – | 68.5% | – |
